Results: ChEMBL document CHEMBL1140709, “Design, synthesis, and biological evaluation of (E)-styrylbenzylsulfones as novel anticancer agents” (J Med Chem, 2008)
Activity calls are given as the source filed them. No cut-off for these calls is given here.

Key:
MIA PaCa-2 [1] = experiment: Antitumor activity against human MiaPaCa2 cells by trypan blue exclusion assay; assay type: functional, cell-based
Outline: (§1)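 Tumour cells were grown in DMEM or RPMI with 10% fetal bovine serum and 1 unit/mL penicillin-streptomycin. They were seeded in six-well dishes at 1.0 × 10⁵ cells/mL/well, and compound was added 24 h later over a range of concentrations. After 96 h of exposure, viable cells in duplicate wells were counted by trypan blue exclusion.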

HCT-15 = experiment: Antitumor activity against human HCT15 cells by trypan blue exclusion assay; assay type: functional, cell-based; outline: as §1
[2] = Antitumor activity against human Namalwa cells by trypan blue exclusion assay; assay type: functional, cell-based; settings: NAMALVA; outline: as §1
[3] = Antitumor activity against human RF48 cells by trypan blue exclusion assay; assay type: functional, cell-based; outline: as §1
CCRF-CEM [4] = experiment: (§2) Antitumor activity against human CEM cells by trypan blue exclusion assay; assay type: functional, cell-based; outline: as §1
Daudi = experiment: Antitumor activity against human Daudi cells by trypan blue exclusion assay; assay type: functional, cell-based; outline: as §1
SK-MEL-28 = experiment: Antitumor activity against human SK-MEL-28 cells by trypan blue exclusion assay; assay type: functional, cell-based; outline: as §1
HUVEC = experiment: Cell cycle arrest in HUVEC cells by accumulation at G1 phase by FACS analysis; assay type: functional, cell-based; settings: Homo sapiens
Outline: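 HUVEC were exposed to 20 nM compound in medium with 10% fetal bovine serum. At 24 h intervals, cells were fixed, stained with propidium iodide and analysed for DNA content by flow cytometry.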

MCF7 = experiment: Antitumor activity against ER-positive human MCF7 cells by trypan blue exclusion assay; assay type: functional, cell-based; outline: as §1
OVCAR-3 = experiment: Antitumor activity against human OVCAR-3 cells by trypan blue exclusion assay; assay type: functional, cell-based; outline: as §1
A549 = experiment: Antitumor activity against human A549 cells by trypan blue exclusion assay; assay type: functional, cell-based; outline: as §1
CCRF-CEM [5] = experiment: as §2; assay type: functional, cell-based; outline: as §1; remark: listed apart in the source
CEM/C2 = experiment: Antitumor activity against human multidrug-resistant CEM/C2 cells by trypan blue exclusion assay; assay type: functional, cell-based; outline: as §1
[6] = Antitumor activity against human H187 cells by trypan blue exclusion assay; assay type: functional, cell-based; settings: NCI-H187; outline: as §1
[7] = Antitumor activity against human H157 cells by trypan blue exclusion assay; assay type: functional, cell-based; settings: NCI-H157; outline: as §1
PC-3 = experiment: Antitumor activity against […] human PC3 cells by trypan blue exclusion assay; assay type: functional, cell-based; outline: as §1
T47D = experiment: Antitumor activity against ER-positive human T47D cells by trypan blue exclusion assay; assay type: functional, cell-based; outline: as §1
MOLT-4 = experiment: Antitumor activity against human MOLT4 cells by trypan blue exclusion assay; assay type: functional, cell-based; outline: as §1
BT-20 [8] = experiment: Antitumor activity against ER-negative human BT20 xenografted athymic NCR-nu/nu mouse at 25 mg/kg, ip for every 4 days after 22 days; settings: route intraperitoneal
COLO 205 = experiment: Antitumor activity against human COLO205 cells by trypan blue exclusion assay; assay type: functional, cell-based; outline: as §1
BT-20 [9] = experiment: Antitumor activity against ER-negative human BT20 xenografted athymic NCR-nu/nu mouse at 50 mg/kg, ip every 2 days after 22 days; settings: route intraperitoneal
[10] = Antitumor activity against human U87 cells by trypan blue exclusion assay; assay type: functional, cell-based, U-87MG ATCC; settings: U-87 MG; outline: as §1
[11] = Antitumor activity against human RF1 cells by trypan blue exclusion assay; assay type: functional, cell-based; outline: as §1
AGS = experiment: Antitumor activity against human AGS cells by trypan blue exclusion assay; assay type: functional, cell-based; outline: as §1
[12] = Antitumor activity against human MES-SA cells by trypan blue exclusion assay; assay type: functional, cell-based; outline: as §1
Raji = experiment: Antitumor activity against human Raji cells by trypan blue exclusion assay; assay type: functional, cell-based; outline: as §1
DU-145 [13] = experiment: Antitumor activity against AR-negative human DU145 cells by trypan blue exclusion assay; assay type: functional, cell-based; outline: as §1
BT-20 [14] = experiment: Antitumor activity against human BT20 cells by trypan blue exclusion assay; assay type: functional, cell-based; outline: as §1
[15] = Antitumor activity against human multidrug-resistant MES-SA/DX5 cells by trypan blue exclusion assay; assay type: functional, cell-based; outline: as §1
DLD-1 = experiment: Antitumor activity against human DLD1 cells by trypan blue exclusion assay; assay type: functional, cell-based; outline: as §1
[16] = Antitumor activity against human N417 cells by trypan blue exclusion assay; assay type: functional, cell-based; outline: as §1
BT-20 [17] = experiment: Antitumor activity against human BT20 xenografted athymic NCR-nu/nu mouse at 50 mg/kg, ip after 22 days
BT-20 [18] = experiment: Growth inhibition of human BT20 after 3 weeks by soft agar colony formation assay; assay type: functional, cell-based
Outline: (§3)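 Noble agar: 0.8% bottom layer; cells (1.0 × 10⁵ for MIA-PaCa-2) in medium with compound at various concentrations, mixed into 0.4% top agar. Each concentration in triplicate; 3 weeks at 37 °C, 5% CO₂. Stained with 0.05% nitroblue tetrazolium for 48 h and colonies photographed.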

2008 = experiment: Antitumor activity against human 2008 cells by trypan blue exclusion assay; assay type: functional, cell-based; outline: as §1
DU-145 [19] = experiment: Growth inhibition of human DU145 after 3 weeks by soft agar colony formation assay; assay type: functional, cell-based; outline: as §3
SW480 = experiment: Antitumor activity against human SW480 cells by trypan blue exclusion assay; assay type: functional, cell-based; outline: as §1
MIA PaCa-2 [20] = experiment: Growth inhibition of human MiaPaCa2 cells after 3 weeks by soft agar colony formation assay; assay type: functional, cell-based; outline: as §3
SK-OV-3 = experiment: Antitumor activity against human SKOV3 cells by trypan blue exclusion assay; assay type: functional, cell-based; outline: as §1
[21] = Antitumor activity against human multidrug-resistant 2008/17/4 cells by trypan blue exclusion assay; assay type: functional; outline: as §1
K562 = experiment: Antitumor activity against human K562 cells by trypan blue exclusion assay; assay type: functional, cell-based; outline: as §1
HCT-116 = experiment: Antitumor activity against human HCT116 cells by trypan blue exclusion assay; assay type: functional, cell-based; outline: as §1
Rattus norvegicus [22] = experiment: Hematotoxicity in rat at 100 mg/kg, iv; assay type: organism-based; design: dose 100 mg/kg, route intravenous; settings: in vivo
Outline: (§4)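 Rats were given the water-soluble phosphate form iv in single-dose and repeat-dose (28 daily injections) toxicology studies, with biochemical and cellular analysis.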

Rattus norvegicus [23] = experiment: Effect on liver damage in rat at 100 mg/kg, iv; assay type: ADME, organism-based; design: dose 100 mg/kg, route intravenous; settings: in vivo; outline: as §4
Mus musculus [24] = experiment: Neurotoxicity in CD1 mouse at 100 mg/kg, iv; assay type: toxicity, organism-based; design: dose 100 mg/kg, route intravenous; settings: in vivo
Rattus norvegicus [25] = experiment: Neurotoxicity in rat at 100 mg/kg, iv; assay type: toxicity, organism-based; design: dose 100 mg/kg, route intravenous; settings: in vivo; outline: as §4
Mus musculus [26] = experiment: Hematotoxicity in CD1 mouse at 100 mg/kg, iv; assay type: organism-based; design: dose 100 mg/kg, route intravenous; settings: in vivo
Outline: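 CD-1 mice received 200 µL iv of PBS or drug (10 mg/mL; 100 mg/kg). Bone marrow was taken from femur and tibia 12, 24 or 48 h later. Cells were cultured in duplicate in methylcellulose with stem cell factor 50 ng/mL, IL-3 10 ng/mL, IL-6 10 ng/mL, transferrin 200 µg/mL and erythropoietin 3 units/mL. Total, myeloid and lymphoid colony-forming units were counted after 1 week.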

Mus musculus [27] = experiment: Effect on liver damage in CD1 mouse at 100 mg/kg, iv; assay type: ADME, organism-based; design: dose 100 mg/kg, route intravenous; settings: in vivo

SMILES	IC50 (MIA PaCa-2 [1])	IC50 (HCT-15)	IC50 [2]	IC50 [3]	IC50 (CCRF-CEM [4])	IC50 (Daudi)	IC50 (SK-MEL-28)	Activity (HUVEC)	IC50 (MCF7)	IC50 (OVCAR-3)	IC50 (A549)	IC50 (CCRF-CEM [5])	IC50 (CEM/C2)	IC50 [6]	IC50 [7]	IC50 (PC-3)	IC50 (T47D)	IC50 (DU-145 [13])	IC50 (BT-20 [14])	IC50 (DLD-1)	further results
COc1ccc(CS(=O)(=O)/C=C/c2c(OC)cc(OC)cc2OC)cc1	8 nM	20 nM	15 nM	10 nM	30 nM	8 nM	40 nM	Active	3 nM	8 nM	20 nM	30 nM	10 nM	15 nM	30 nM	30 nM	25 nM	25 nM	20 nM	40 nM	IC50 (MOLT-4): 9 nM; Activity (BT-20 [8]): 74 mm3; IC50 (COLO 205): 15 nM; Activity (BT-20 [9]): 67.5 mm3; IC50 [10]: 40 nM; IC50 [11]: 8 nM; IC50 (AGS): 20 nM; IC50 [12]: 10 nM; IC50 (Raji): 9 nM; IC50 [15]: 10 nM; IC50 [16]: 8 nM; Activity (BT-20 [17]): Active
COc1cc(OC)c(/C=C/S(=O)(=O)Cc2ccc(OC)c(O)c2)c(OC)c1	4 nM	8 nM	6 nM	5 nM	10 nM	7 nM	7 nM	Active	4 nM	6 nM	10 nM	9 nM	10 nM	7 nM	4 nM	8 nM	6 nM	3 nM	10 nM	3 nM	Activity (BT-20 [18]): Dose-dependent effect; IC50 2008: 5 nM; Activity (DU-145 [19]): Dose-dependent effect; IC50 (SW480): 7 nM; Activity (MIA PaCa-2 [20]): Dose-dependent effect; IC50 (SK-OV-3): 6 nM; IC50 (MOLT-4): 5 nM; IC50 (COLO 205): 9 nM; IC50 [21]: 4 nM; IC50 [10]: 7 nM; IC50 [11]: 6 nM; IC50 (AGS): 7 nM; IC50 [12]: 6 nM; IC50 (Raji): 4 nM; IC50 (K562): 4 nM; IC50 [15]: 5 nM; IC50 (HCT-116): 9 nM; IC50 [16]: 5 nM
COc1cc(OC)c(/C=C/S(=O)(=O)Cc2ccc(OC)c(OP(=O)([O-])O)c2)c(OC)c1.[Na+]															7 nM			2.5 nM	5 nM	7 nM	Activity (BT-20 [18]): Dose-dependent effect; Activity (DU-145 [19]): Dose-dependent effect; Activity (MIA PaCa-2 [20]): Dose-dependent effect; Activity (Rattus norvegicus [22]): Non-toxic; Activity (Rattus norvegicus [23]): Non-toxic; Activity (Mus musculus [24]): Non-toxic; Activity (Rattus norvegicus [25]): Non-toxic; Activity (Mus musculus [26]): Non-toxic; Activity (Mus musculus [27]): Non-toxic; Activity (BT-20 [17]): Active
